# Data published in article PMC4136688 (Journal of Medicinal Chemistry, 2014).
# Columns and labels:
# Human glioma T98G cells [1] = test: Time-dependent cellular uptake; type: cell-based; settings: 10 μM, over 24 h
# Summary of the method: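 T98G glioma cells (EMEM, 10% FBS) seeded 10 000/well, grown 36 h, then exposed to 10 μM test compound for 0, 1, 2, 4, 8, 24 h. After PBS wash, cells lysed in 0.25% Triton X-100/PBS; porphyrin fluorescence read at 415/650 nm. Cell number by CyQuant; uptake expressed as nM compound per cell.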
# hCMEC/D3 cells = test: In vitro BBB model permeability; type: in vitro ADME, human; settings: hCMEC/D3 monolayer, 1 mg/mL in HBSS, up to 60 min
# Summary of the method: (§1)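 hCMEC/D3 brain endothelial cells grown 48 h on 0.4 μm PET transwell inserts in EBM-2 with 5% FBS, hydrocortisone, ascorbic acid, lipid concentrate, HEPES, bFGF. Test compound or lucifer yellow reference (1 mg/mL in HBSS, pH 6.7–7.8) added apically; basolateral HBSS. 37 °C, 5% CO2; lower chamber sampled at 0, 30, 60 min (five replicates). Fluorescence 415/650 nm (LY 420/540); P by clearance principle.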
# Human glioma T98G cells [2] = test: Dark cytotoxicity; type: cell-based; settings: read-out: dark toxicity IC50, CellTiter Blue assay, concentrations up to 400 μM, overnight
# [3] = In vitro BBB model permeability; type: in vitro ADME, human
# Summary of the method: as §1
Permeability coefficient P × 10^–6 (hCMEC/D3 cells),Compound,time-dependent uptake (in words) (Human glioma T98G cells [1]),IC50 (Human glioma T98G cells [2]) [µM],Papp A→B [3] [×10⁻⁶ cm/s]
1.36 ± 0.04 × 10^–6 cm/s,"5,10,15,20-Tetra(p-carboranylmethylthiotetrafluorophenyl)porphyrin [Compound 1]",accumulated the fastest,> 400,
,N=C(N)NCCC[C@@H](NC(=O)[C@H](Cc1ccc(O)cc1)NC(=O)CCOCCOCCOCCNc1c(F)c(F)c(-c2c3nc(c(-c4c(F)c(F)c(SCC56BBBBC(BBB5)BBB6)c(F)c4F)c4ccc([nH]4)c(-c4c(F)c(F)c(SCC56BBBBC(BBB5)BBB6)c(F)c4F)c4nc(c(-c5c(F)c(F)c(SCC67BBBBC(BBB6)BBB7)c(F)c5F)c5ccc2[nH]5)C=C4)C=C3)c(F)c1F)C(=O)N[C@@H](Cc1ccccc1)C(=O)NCCC(N)=O [Compound 8],had the least,,1.71 ± 0.06
21.7 ± 0.30 × 10^–6 cm/s,"lucifer yellow [LY, reference compound]",,,
